Measurements: ChEMBL document CHEMBL1130244, “Boron-containing polyamines as DNA targeting agents for neutron capture therapy of brain tumors: synthesis and biological evaluation” (J Med Chem, 1997)

Assays:
[1] = Actual boron concentration in media was determined by using direct current plasma atomic emission spectroscopy (DCP-AES) after 24 hr incubation
Rattus norvegicus = species: Rattus norvegicus; experiment: In vitro uptake of compound by F98 glioma cells was determined by measuring cellular boron content using direct current plasma atomic emission spectroscopy (DCP-AES) after 24 hr incubation
[2] = Concentration required to produce a 50% reduction in the uptake of [3H]TdR, by F98 glioma cells; format: functional; conditions: Rattus norvegicus, F98, 24 h
How it was run: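 F98 rat glioma cells, 10 000/well, grown overnight at 37 °C in DMEM with 10% FBS, then 24 h with polyamine at 1–100 μM (0.1–10 μg/mL boron); medium replaced with compound-free medium, pulsed with 0.1 μCi [3H]TdR per well for 18–24 h, then harvested and counted. Six replicates per concentration; IC50 from cpm as % of untreated controls.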

Nucleic Acid = experiment: Binding of compound to calf thymus DNA was determined by an ethidium bromide displacement assay; format: nucleic-acid assay, Bos taurus

Row | IC50 [2] | IC50 (Nucleic Acid) | SMILES | Cmedia [1] | Concentration (Rattus norvegicus)
1 | – | – | N[C@@H](Cc1ccc(B(O)O)cc1)C(=O)O | 50 ug of B/ml | 81 µg of B g-1
2 | > 100 µM | – | CCNCCCNCCCCNCCCNCC [BIS(ETHYL)SPERMINE] | – | –
3 | > 100 µM | 175 µM | NCCCCNCCCN [SPERMIDINE] | – | –
4 | > 100 µM | 17 µM | NCCCNCCCCNCCCN [SPERMINE] | – | –
